Data published in ChEMBL document CHEMBL1177671, “Synthesis and cytotoxic activity of a new potential DNA bisintercalator: 1,4-Bis{3-[N-(4-chlorobenzo[g]phthalazin-1-yl)aminopropyl]}piperazine” (Bioorg Med Chem, 2010).

How the values were obtained:
MCF7 = test: Cytotoxicity against human MCF7 cells after 72 hrs by XTT assay; format: functional, cell-based; conditions: MCF7, 72 h
In short: (§1)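 Cells grown in DMEM with 10% heat-inactivated FBS, 2 mM L-glutamine, penicillin/streptomycin at 37 °C, 5% CO2, and tested Mycoplasma-negative. 1.5 × 10³ cells per well were exposed to compound over 10^-4 to 10^-9 M for 72 h at 37 °C, then read by XTT proliferation assay. Done in triplicate; IC50 is the concentration giving 50% proliferation inhibition versus untreated controls.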

HT-29 = test: Cytotoxicity against human HT-29 cells after 72 hrs by XTT assay; format: functional, cell-based; conditions: HT-29, 72 h; in short: as §1
SF-268 = test: Cytotoxicity against human SF268 cells after 72 hrs by XTT assay; format: functional, cell-based; conditions: SF-268, 72 h; in short: as §1
NCI-H460 = test: Cytotoxicity against human NCI-H460 cells after 72 hrs by XTT assay; format: functional, cell-based; conditions: NCI-H460, 72 h; in short: as §1
Calf thymus DNA = test: Binding affinity to calf thymus DNA assessed as change in melting temperature; format: nucleic-acid assay; conditions: Bos taurus
In short: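 ct-DNA sonicated, filtered (0.45 µm) and held in sodium cacodylate buffer, I = 0.05 mol dm^-3, pH 7.0, at 7.5 × 10^-6 M base pairs. Melting was followed by absorbance at 260 nm versus temperature with increasing ligand, ligand absorbance subtracted and normalised. Tm is the transition midpoint (first-derivative maximum or tangent method). ΔTm = Tm(complex) − Tm(free DNA), averaged over ≥3 runs, error 0.5 °C.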

## CCCCNc1nnc(NCCCC)c2cc3ccccc3cc12
MCF7
  IC50: 2.47 µM
HT-29
  IC50: 2.35 µM
SF-268
  IC50: 2.63 µM
NCI-H460
  IC50: 2.03 µM

## Clc1nnc(NCCCN2CCN(CCCNc3nnc(Cl)c4cc5ccccc5cc34)CC2)c2cc3ccccc3cc12
MCF7
  IC50: 0.863 µM
HT-29
  IC50: 0.497 µM
SF-268
  IC50: 0.665 µM
NCI-H460
  IC50: 0.742 µM

## CCCCCNc1nnc(NCCCCC)c2cc3ccccc3cc12
MCF7
  IC50: 2.57 µM
HT-29
  IC50: 2.7 µM
SF-268
  IC50: 2.7 µM
NCI-H460
  IC50: 2.37 µM

## c1ccc(CCNc2nnc(NCCc3ccccc3)c3cc4ccccc4cc23)cc1
MCF7
  IC50: 2.57 µM
HT-29
  IC50: 2.95 µM
SF-268
  IC50: 2.63 µM
NCI-H460
  IC50: 1.83 µM

## CCCCNc1nnc(Cl)c2cc3ccccc3cc12
MCF7
  IC50: > 100 µM
HT-29
  IC50: > 100 µM
SF-268
  IC50: 88 µM
NCI-H460
  IC50: 85.5 µM

## COc1cccc2c1C(=O)c1c(O)c3c(c(O)c1C2=O)C[C@@](O)(C(=O)CO)C[C@@H]3O[C@H]1C[C@H](N)[C@H](O)[C@H](C)O1 [DOXORUBICIN]
MCF7
  IC50: 0.324 µM
HT-29
  IC50: 0.28 µM
SF-268
  IC50: 0.22 µM
Calf thymus DNA
  Tm: 20.6 °C
NCI-H460
  IC50: 0.264 µM

## NCCCN1CCN(CCCNc2nnc(Cl)c3cc4ccccc4cc23)CC1
MCF7
  IC50: 9.2 µM
HT-29
  IC50: 10.5 µM
SF-268
  IC50: 12.6 µM
NCI-H460
  IC50: 8.8 µM
